The source of these data is ChEMBL document CHEMBL1129458, “Indole inhibitors of human nonpancreatic secretory phospholipase A2. 3. Indole-3-glyoxamides” (J Med Chem, 1996).

Structures are written as SMILES. pIC50: −log10 of the molar value.

A word on the pIC50: it is −log10 of the IC50, conventionally taken in molar units.

Assay [1] is filed under the species Cavia porcellus. Kind of assay: Inhibition Arachidonic acid(AA) induced contraction of GP lung tissue. In kind it is functional. Put shortly:
(§1)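 Guinea pig lung pleural strips were contracted with either hnps-PLA2 or arachidonic acid, the latter serving as the control challenge for selectivity. Antagonism is given as KB.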

The species named for assay [2] is Cavia porcellus. Kind of assay: Inhibition of Phospholipase A2 induced contraction of GP lung tissue. In kind it is functional. The method in brief:
as §1

Assay [3] has as its target T1, Phospholipase A2, membrane associated (Homo sapiens, UniProt P14555).
T1 sequence (P14555 whole entry): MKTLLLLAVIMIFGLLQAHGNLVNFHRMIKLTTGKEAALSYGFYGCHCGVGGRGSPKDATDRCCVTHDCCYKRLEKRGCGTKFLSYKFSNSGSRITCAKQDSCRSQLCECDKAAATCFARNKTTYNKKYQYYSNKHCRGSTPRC
Put plainly: Inhibition of human nonpancreatic secretory Phospholipase A2 through DOC/PC assay. The method in brief: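 hnps-PLA2 (10 ng per tube; 3 nM) was preincubated with test compound in DMSO in pH 8 Tris buffer with 0.2 M NaCl, 2 mM CaCl2 and fatty-acid-free BSA. The substrate was sonicated mixed micelles (final 3 mM deoxycholate/1 mM PC) with [14C]-palmitoyl-oleoyl-PC. Reactions ran 1 h at 40 °C and were stopped with Dole reagent. Released [14C]oleic acid was extracted with heptane/silica and counted. IC50 was calculated against diluent controls.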

For assay [4], the target named is T1, Phospholipase A2, membrane associated. Put plainly: Inhibition of human nonpancreatic secretory Phospholipase A2 through chromogenic assay.
The target of assay [5] is T2, Phospholipase A2, major isoenzyme (Sus scrofa, UniProt P00592). Kind of assay: Compound was tested for inhibition of porcine secreted pancreatic PLA2.
T2 sequence (P00592 whole entry): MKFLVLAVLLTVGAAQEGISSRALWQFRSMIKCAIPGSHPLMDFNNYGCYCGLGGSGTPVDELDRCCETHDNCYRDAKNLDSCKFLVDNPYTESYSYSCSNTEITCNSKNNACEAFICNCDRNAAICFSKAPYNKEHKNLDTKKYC
Assay [6] deals with T3, Phospholipase A2 (Homo sapiens, UniProt P04054). Kind of assay: Compound was tested for inhibition of human secretory pancreatic PLA2.
T3 sequence (P04054 whole entry): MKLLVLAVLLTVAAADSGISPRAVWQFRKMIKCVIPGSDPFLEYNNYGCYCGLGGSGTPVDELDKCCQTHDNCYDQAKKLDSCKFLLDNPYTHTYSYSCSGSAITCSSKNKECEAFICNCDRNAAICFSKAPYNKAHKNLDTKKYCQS
Assay [7] in a line: Mole fraction is the IC50 concentration divided by the total lipid concentration (4000 uM) in DOC/PC assay. In kind it is functional. Put shortly: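 The value is a mole fraction: the DOC/PC assay IC50 (3 nM hnps-PLA2; 3 mM DOC/1 mM [14C]PC micelles; 1 h at 40 °C; released [14C]oleic acid counted) divided by the total lipid concentration of 4000 µM.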
Assay [8] can be described thus: Mole fraction of the IC50 concentration of compound divided by the total lipid concentration (1230 uM) in a chromogenic assay. It counts as functional.
The target in assay [9] is T3, Phospholipase A2. Put plainly: Compound was tested for inhibition of human secretory pancreatic Phospholipase A2.
Assay [10] has as its target T2, Phospholipase A2, major isoenzyme. Kind of assay: Compound was tested for inhibition of porcine secretory pancreatic PLA2.
Assay [11] deals with T1, Phospholipase A2, membrane associated. Put plainly: Compound was evaluated to inhibit human nonpancreatic secretory Phospholipase A2 through chromogenic assay. It counts as functional. The method in brief: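 Chromogenic hnps-PLA₂ hydrolysis assay with 16 nM enzyme and 1.23 mM (1230 µM) total lipid substrate. IC₅₀ was determined, and the mole-fraction value is the IC₅₀ divided by the total lipid concentration.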

The target of assay [12] is T3, Phospholipase A2. Put plainly: Compound was evaluated to inhibit human secretory pancreatic Phospholipase A2.
The target in assay [13] is T3, Phospholipase A2. Put plainly: Compound was tested for inhibition of human secreted pancreatic PLA2.
Assay [14] has as its target T2, Phospholipase A2, major isoenzyme. Put plainly: Compound was tested for inhibition of porcine secretory pancreatic Phospholipase A2.

Molecule `CCc1c(C(=O)C(N)=O)c2c(OCC(=O)O)cccc2n1Cc1cccc(Cl)c1` gave an ED50 in the assay listed under Cavia porcellus [1] of 5 µM. This molecule came in with a KB in the assay listed under Cavia porcellus [2] of 0.11 µM. Also, the pIC50 was 7.60 in assay [3], 8.15 in assay [4], 8.52 in assay [5] and 6.41 at Phospholipase A2 [6]. The Mole fraction in [7] came to 6.3e-06; in assay [8] it was 5.8e-06.

Turning to `CCc1c(C(=O)C(N)=O)c2c(OCC(=O)O)cccc2n1Cc1ccccc1` [VARESPLADIB], the ED50 in the assay listed under Cavia porcellus [1] was over 30 µM. Moreover, in the assay filed under Cavia porcellus [2], the KB came out at 0.083 µM. Besides, the pIC50 against Phospholipase A2 [9] was 6.64; in [10] it was 7.32. In addition, the Mole fraction in assay [7] worked out at 1.8e-06; in assay [8], 7.3e-06.

`CCc1c(C(=O)C(N)=O)c2c(OCC(=O)O)cccc2n1S(=O)(=O)c1ccccc1` came in with a KB in the assay listed under Cavia porcellus [2] of 0.316 µM. This molecule showed a pIC50 in assay [11] of 7.55. Also, in assay [8], the Mole fraction amounted to 2.3e-05.

`Cc1c(C(=O)C(N)=O)c2c(CCC(=O)O)cccc2n1Cc1ccccc1` returned a KB in the assay listed under Cavia porcellus [2] of 0.614 µM. Moreover, the pIC50 on Phospholipase A2 [12] was under 4.00; in [4], 6.84. For the same molecule, the Mole fraction in assay [8] was 0.00012.

The molecule `CCCCCCCCn1c(C)c(C(=O)C(N)=O)c2c(OCC(=O)O)cccc21` registered an ED50 in the assay filed under Cavia porcellus [1] of over 30 µM. Moreover, the KB in the assay listed under Cavia porcellus [2] was 0.061 µM. For the same molecule, the pIC50 against Phospholipase A2 [13] was 6.11; in [3], 7.74; in [4], 8.10. Further, the Mole fraction in [7] amounted to 4.5e-06; in [8], 6.5e-06.

In the assay filed under Cavia porcellus [1], `Cc1c(C(=O)C(N)=O)c2c(OCC(=O)O)cccc2n1Cc1ccccc1-c1ccccc1` yielded an ED50 of over 10 µM. Also, the KB in the assay listed under Cavia porcellus [2] worked out at 0.068 µM. Also, the pIC50 is 6.44 on Phospholipase A2 [9], 8.52 in assay [3], 8.22 in assay [4] and 7.01 in [14]. For the same molecule, the Mole fraction in [7] came out at 7.5e-07; in assay [8] it was 5e-06.

With `Cc1c(C(=O)C(N)=O)c2c(/C=C/C(=O)O)cccc2n1Cc1ccccc1`, the pIC50 against Phospholipase A2 [12] is under 4.00; in [4], 4.34. The molecule also registered a Mole fraction in assay [8] of 0.036.
